We go through two compounds from ChEMBL document CHEMBL1811906, “Synthesis and evaluation of strand and turn modified ring-extended gramicidin S derivatives” (Bioorg Med Chem, 2011).

Converted amounts (≈) assume the structure as drawn. Residues, ends and D or L forms follow the SMILES beside them.

One may read the MIC as the smallest concentration in the dilution series that meets the test's criterion for growth inhibition. Low readings indicate greater potency, high ones weaker potency.

Series [1] deals with Staphylococcus epidermidis. Put plainly: Antimicrobial activity against Staphylococcus epidermidis ATCC 12228 after 24 hrs by broth dilution method. Format: functional. Particulars: ATCC 12228, 24 h. Put shortly: (§1)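 Strains stored at −70 °C, grown at 30 °C on blood agar, suspended in physiological saline to OD595 0.1, diluted 10× in saline. 2 µL inoculum added to 100 µL nutrient broth with yeast extract. Peptides dissolved in ethanol (4 g/L), diluted in water (1 g/L), then two-fold in broth (64 to 1 mg/L). Incubated at 30 °C; MIC read as lowest concentration inhibiting growth at 24 h.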
(In general: Dilution methods test growth across graded concentrations, often in twofold steps.)

Another series concerns Pseudomonas aeruginosa. Briefly: Antimicrobial activity against Pseudomonas aeruginosa ATCC 27853 after 24 hrs by broth dilution method. The conditions noted are these: ATCC 27853, 24 h. It counts as functional. The method in brief: as §1
For a further series, the system named is Proteus mirabilis. Put plainly: Antimicrobial activity against Proteus mirabilis 1190901236 after 24 hrs by broth dilution method. It counts as functional. The conditions noted are these: Proteus mirabilis, 1190901236, 24 h. Put shortly: as §1
The test system of a further series is Staphylococcus aureus. Briefly: Antimicrobial activity against Staphylococcus aureus ATCC 29213 after 24 hrs by broth dilution method. Format: functional. The conditions noted are these: ATCC 29213, 24 h. The method in brief: as §1
The subject of the next series is Enterobacter cloacae. Put plainly: Antimicrobial activity against Enterobacter cloacae 1190900252 after 24 hrs by broth dilution method. Format: functional. Particulars: Enterobacter cloacae, 1190900252, 24 h. Put shortly: as §1
Another series has as its system Bacillus cereus. Put plainly: Antimicrobial activity against Bacillus cereus ATCC 11778 after 24 hrs by broth dilution method. The conditions noted are these: ATCC 11778, 24 h. Format: functional. The method in brief:
as §1

Series [2] is described as follows: Toxicity in human erythrocytes assessed as hemolytic activity after 4 hrs. It counts as cell-based. Particulars: erythrocyte. Put shortly:
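Heparinized fresh blood spun at 1000 g, 10 °C; erythrocytes washed three times in 0.85% saline and diluted to 1/25 packed volume. Peptide stocks 1.5 mM in 30% DMSO/saline, serially two-fold diluted in saline. Cells added, then incubated 4 h at 37 °C and centrifuged. Supernatant A405 read against 1% Triton X-100 as full lysis; single experiment run in triplicate.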

The subject of a further series is Enterococcus faecalis. Put plainly: Antimicrobial activity against Enterococcus faecalis ATCC 29212 after 24 hrs by broth dilution method. Format: functional. The conditions noted are these: ATCC 29212, 24 h. Put shortly: as §1
For a further series, the system named is Escherichia coli. Put plainly: Antimicrobial activity against Escherichia coli ATCC 25922 after 24 hrs by broth dilution method. Format: functional. The conditions noted are these: ATCC 25922, 24 h. The method in brief:
as §1

In the next series the test system is Klebsiella pneumoniae. Briefly: Antimicrobial activity against Klebsiella pneumoniae 1190901525 after 24 hrs by broth dilution method. It counts as functional. The conditions noted are these: Klebsiella pneumoniae, 1190901525, 24 h. Put shortly: as §1

With `CC(C)C[C@@H]1NC(=O)[C@H](CCCCN)NC(=O)[C@H](C(C)C)NC(=O)[C@@H]2CCCN2C(=O)[C@@H](Cc2ccc(O)cc2)NC(=O)[C@H](CC(C)C)NC(=O)[C@H](CCCCN)NC(=O)[C@H](C(C)C)NC(=O)[C@H](CCCCN)NC(=O)[C@H](CC(C)C)NC(=O)[C@@H]2CCCN2C(=O)[C@@H](Cc2ccc(O)cc2)NC(=O)[C@H](C(C)C)NC(=O)[C@@H](CCCCN)NC1=O` (HELM PEPTIDE1{K.L.[dK].V.[dY].P.L.K.V.K.L.[dY].P.V}$PEPTIDE1,PEPTIDE1,1:R1-14:R2$$$V2.0), the minimum inhibitory concentration (MIC) in series [1] was 8 µg/mL (≈ 4.79 µM); with Pseudomonas aeruginosa, above 64 µg/mL; in the series on Proteus mirabilis, above 64 µg/mL; against Staphylococcus aureus, 64 µg/mL (≈ 38.3 µM); against Enterobacter cloacae, 64 µg/mL (≈ 38.3 µM); against Bacillus cereus, 16 µg/mL (≈ 9.58 µM). Further, the MIC in the series on Enterococcus faecalis, in the series on Escherichia coli and in the series on Klebsiella pneumoniae was 64 µg/mL (≈ 38.3 µM) in each case. Further, the HD100 in [2] came out at 500 µM.

As for `CC(C)C[C@@H]1NC(=O)[C@H](CCCN)NC(=O)[C@H](C(C)C)NC(=O)[C@@H]2CCCN2C(=O)[C@@H](Cc2ccccc2)NC(=O)[C@H](CC(C)C)NC(=O)[C@H](CCCN)NC(=O)[C@H](C(C)C)NC(=O)[C@@H]2CCCN2C(=O)[C@@H](Cc2ccccc2)NC1=O` [GRAMICIDIN S] (HELM PEPTIDE1{L.[dF].P.V.[Orn].L.[dF].P.V.[Orn]}$PEPTIDE1,PEPTIDE1,1:R1-10:R2$$$V2.0), the MIC is 4 µg/mL (≈ 3.5 µM) in series [1]; 64 µg/mL (≈ 56.1 µM) against Pseudomonas aeruginosa; above 64 µg/mL against Proteus mirabilis; 4 µg/mL (≈ 3.5 µM) in the series with Staphylococcus aureus; 64 µg/mL (≈ 56.1 µM) against Enterobacter cloacae; 4 µg/mL (≈ 3.5 µM) against Bacillus cereus. The MIC with Enterococcus faecalis is 8 µg/mL (≈ 7.01 µM); against Escherichia coli, 32 µg/mL (≈ 28 µM); in the series on Klebsiella pneumoniae it was 64 µg/mL (≈ 56.1 µM). Also, the HD100 in [2] amounted to 62.5 µM.
